Measured values as given in ChEMBL document CHEMBL3351938, “C5-Alkyl-2-methylurea-Substituted Pyridines as a New Class of Glucokinase Activators” (ACS Med Chem Lett, 2014).

Columns and labels:
[1] = substrate: CCOCCc1cnc(NC(=O)NC)c(Oc2cccnc2CC)c1; assay: (§1) Activity of human recombinant Glucokinase measured over 5 mins by spectrophotometry
Method in brief: (§2)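 S_0.5 (K_m for glucose) measured with recombinant human GK; duplicate determinations (n = 2).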

[2] = substrate: CCc1ncccc1Oc1cc(CC(C)C)cnc1NC(=O)NC; assay: as §1; method in brief: as §2
[3] = substrate: CCc1ncccc1Oc1cc(CC2CCCCC2)cnc1NC(=O)NC; assay: as §1; method in brief: as §2
[4] = substrate: CCc1ncccc1Oc1cc(CC2CCOCC2)cnc1NC(=O)NC; assay: as §1; method in brief: as §2
[5] = substrate: CCc1ncccc1Oc1cc(CCCCO)cnc1NC(=O)NC; assay: as §1; method in brief: as §2
[6] = substrate: CCc1ncccc1Oc1cc(CCCCOC)cnc1NC(=O)NC; assay: as §1; method in brief: as §2
[7] = substrate: CCc1ncccc1Oc1cc(CCCOC)cnc1NC(=O)NC; assay: as §1; method in brief: as §2
[8] = substrate: CCn1nc(COC)cc1Oc1cc(CC2CCOCC2)cnc1NC(=O)NC; assay: as §1; method in brief: as §2
[9] = substrate: CCn1nccc1Oc1cc(C(O)C2CCOCC2)cnc1NC(=O)NC; assay: as §1; method in brief: as §2
[10] = substrate: CCn1nccc1Oc1cc(CC2CCOCC2)cnc1NC(=O)NC; assay: as §1; method in brief: as §2
[11] = substrate: CCn1nccc1Oc1cc(CCCC(C)(C)O)cnc1NC(=O)NC; assay: as §1; method in brief: as §2
[12] = substrate: CCn1nccc1Oc1cc(CCCCOC)cnc1NC(=O)NC; assay: as §1; method in brief: as §2
[13] = substrate: CCn1nccc1Oc1cc(CN2CCOCC2)cnc1NC(=O)NC; assay: as §1; method in brief: as §2
[14] = substrate: CCn1nccc1Oc1cc(C[C@@H]2CCO[C@@H](COC)C2)cnc1NC(=O)NC; assay: as §1; method in brief: as §2
[15] = substrate: CCn1nccc1Oc1cc(C[C@H]2CCO[C@H](COC)C2)cnc1NC(=O)NC; assay: as §1; method in brief: as §2
[16] = substrate: CCn1nccc1Oc1cc(C[C@H]2CC[C@@H](O)CC2)cnc1NC(=O)NC; assay: as §1; method in brief: as §2
[17] = substrate: CCn1nccc1Oc1cc(C[C@H]2CC[C@@](C)(O)CC2)cnc1NC(=O)NC; assay: as §1; method in brief: as §2
[18] = substrate: CCn1nccc1Oc1cc(C[C@H]2CC[C@H](O)CC2)cnc1NC(=O)NC; assay: as §1; method in brief: as §2
[19] = substrate: CCn1nccc1Oc1cc(C[C@H]2CC[C@](C)(O)CC2)cnc1NC(=O)NC; assay: as §1; method in brief: as §2
[20] = substrate: CCn1nccc1Oc1cc(C[C@H]2C[C@@H](O)C2)cnc1NC(=O)NC; assay: as §1; method in brief: as §2
[21] = substrate: CCn1nccc1Oc1cc(C[C@H]2C[C@@](C)(O)C2)cnc1NC(=O)NC; assay: as §1; method in brief: as §2
[22] = substrate: CCn1nccc1Oc1cc(C[C@H]2C[C@H](O)C2)cnc1NC(=O)NC; assay: as §1; method in brief: as §2
[23] = substrate: CNC(=O)Nc1ncc(CC2CCOCC2)cc1Oc1ccnn1C(C)C; assay: as §1; method in brief: as §2

B1: Hexokinase-4 (Homo sapiens), P35557 (protein)
chain: MLDDRARMEAAKKEKVEQILAEFQLQEEDLKKVMRRMQKEMDRGLRLETHEEASVKMLPTYVRSTPEGSEVGDFLSLDLGGTNFRVMLVKVGEGEEGQWSVKTKHQMYSIPEDAMTGTAEMLFDYISECISDFLDKHQMKHKKLPLGFTFSFPVRHEDIDKGILLNWTKGFKASGAEGNNVVGLLRDAIKRRGDFEMDVVAMVNDTVATMISCYYEDHQCEVGMIVGTGCNACYMEEMQNVELVEGDEGRMCVNTEWGAFGDSGELDEFLLEYDRLVDESSANPGQQLYEKLIGGKYMGELVRLVLLRLVDENLLFHGEASEQLRTRGAFETRFVSQVESDTGDRKQIYNILSTLGLRPSTTDCDIVRRACESVSTRAAHMCSAGLAGVINRMRESRSEDVMRITVGVDGSVYKLHPSFKERFHASVRRLTPSCEITFIESEEGSGRGAALVSAVACKKACMLGQ
**Q.** Which Km [1] does the source give for B1 here?
**A.** 880 µM

**Q.** And the Km [2]?
**A.** 660 µM

**Q.** What about the Km [3] of the same protein?
**A.** 760 µM

**Q.** And the Km [4]?
**A.** 850 µM

**Q.** And the Km [5]?
**A.** 850 µM

**Q.** And the Km [6]?
**A.** 820 µM

**Q.** What about the Km [7] of the same protein?
**A.** 870 µM

**Q.** And the Km [8]?
**A.** 850 µM

**Q.** And the Km [9]?
**A.** 1200 µM

**Q.** What about the Km [10] of the same protein?
**A.** 840 µM

**Q.** And the Km [11]?
**A.** 840 µM

**Q.** And the Km [12]?
**A.** 860 µM

**Q.** What about the Km [13] of the same protein?
**A.** 860 µM

**Q.** What about the Km [14] of the same protein?
**A.** 880 µM

**Q.** What about the Km [15] of the same protein?
**A.** 940 µM

**Q.** What about the Km [16] of the same protein?
**A.** 760 µM

**Q.** What about the Km [17] of the same protein?
**A.** 560 µM

**Q.** What about the Km [18] of the same protein?
**A.** 710 µM

**Q.** What about the Km [19] of the same protein?
**A.** 690 µM

**Q.** What about the Km [20] of the same protein?
**A.** 720 µM

**Q.** And the Km [21]?
**A.** 820 µM

**Q.** What about the Km [22] of the same protein?
**A.** 630 µM

**Q.** And the Km [23]?
**A.** 950 µM
